Experimental data collected from several papers.
Each line is one published result; the experiments were not run side by side.
ADAM17: Disintegrin and metalloproteinase domain-containing protein 17 (ADAM17, Homo sapiens, UniProt P78536)
MAPKAPK2: MAP kinase-activated protein kinase 2 (MAPKAPK2, Homo sapiens, UniProt P49137)

CCOC(=O)c1ccc(OC(=O)CCCCCNC(=N)N)cc1 — inhibition (ADAM17; enzyme activity, inhibitor; 10 µM): 7%
O=C(Nc1cccnn1)N1CCN([C@@H]2CCOc3cc(C(F)(F)F)ccc32)CC1 — inhibition (Motilin receptor (MLNR, Homo sapiens, UniProt O43193); cell-free assay; 20 µM): -3%
Cn1cc(-c2cccc(N3CCc4c(sc5c4CC(C)(C)C5)C3=O)c2CO)cc(Nc2ccncn2)c1=O — inhibition (Phosphatidylinositol 4,5-bisphosphate 3-kinase catalytic subunit alpha isoform (PIK3CA, Homo sapiens, UniProt P42336); enzyme activity, inhibitor; 1 µM): 14%
C[C@H](C(=O)N[C@H]1COc2ccccc2[C@@H]1S(C)(=O)=O)c1ccc(F)cc1 — inhibition (Vasopressin V1b receptor (AVPR1B, Homo sapiens, UniProt P47901); cell-free assay; 10 µM): 26%
COc1cc(Nc2ncc(F)c(Nc3ccc4c(n3)NC(=O)C(C)(C)O4)n2)cc(OC)c1OC — inhibition (Serine/threonine-protein kinase 32B (STK32B, Homo sapiens, UniProt Q9NY57); binding, competition with immobilised ligand; 10 µM): 0%
C#Cc1n[nH]c2c(-c3cn([C@@H](C)c4ccccn4)c(=O)[nH]c3=O)cc(F)cc12 — inhibition (MAPKAPK2; enzyme activity, inhibitor; 0.1 µM): 11.8%
CN(CCN1CCC(OC(=O)Nc2ccccc2-c2ccccc2)CC1)C(=O)c1ccc(CN2CCC(C(N)=O)CC2)cc1 — inhibition (4-aminobutyrate aminotransferase, mitochondrial (Rattus norvegicus, UniProt P50554); enzyme activity, inhibitor; 1 µM): -12%
c1ccc(C(NCCNC(c2ccccc2)c2ccccc2)c2ccccc2)cc1 — inhibition (Gamma-aminobutyric acid type B receptor subunit 1 (GABBR1, Homo sapiens, UniProt Q9UBS5); cell-free assay; 10 µM): -14%
CC(C)C[C@H](CC(=O)NO)C(=O)N[C@H](C(=O)N[C@@H](C)C(=O)NCCN)C(C)(C)C — inhibition (ADAM17; enzyme activity, inhibitor; 10 µM): 73%
CC(C)C[C@H](NC(=O)[C@H](Cc1ccccc1)NC(=O)c1cnccn1)B(O)O — inhibition (Cathepsin G (CTSG, Homo sapiens, UniProt P08311); enzyme activity, inhibitor; 33 µM): 61.8%
C#Cc1n[nH]c2c(-c3cn([C@@H](C)c4ccccc4)c(=O)[nH]c3=O)cc(F)cc12 — inhibition (MAPKAPK2; enzyme activity, inhibitor; 0.1 µM): 11.6%
CN(C)C(=O)COC(=O)Cc1ccc(OC(=O)c2ccc(NC(=N)N)cc2)cc1 — inhibition (ADAM17; enzyme activity, inhibitor; 10 µM): 6%
COc1c2c(cc3c1OCO3)CC[N+](C)=C2.[Cl-] — inhibition (Glycogen synthase kinase-3 beta (GSK3B, Homo sapiens, UniProt P49841); enzyme activity, inhibitor, ADP detection; 100 µM): 9.2%
